{"source": "ChEMBL document CHEMBL1155468", "about": "“Syntheses and evaluation of anticonvulsant profile and teratogenicity of novel amide derivatives of branched aliphatic carboxylic acids with 4-aminobenzensulfonamide” (J Med Chem, 2010)", "key": {"Mus musculus [1]": {"system": "Mus musculus", "test": "Anticonvulsant activity in CF1 albino mouse assessed as inhibition of subcutaneous pentylenetetrazole-induced seizures at 30 mg/kg, ip after 0.5 hrs", "type": "functional, organism-based", "set-up": "dose 30 mg/kg", "in_short": "(§1)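 Adult male CF no. 1 albino mice (18-25 g) dosed ip with compound suspended in 0.5% methylcellulose (0.01 mL/g). Convulsant: pentylenetetrazol dissolved in 0.9% saline as a 0.85% solution for mice, given subcutaneously.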"}, "Mus musculus [2]": {"system": "Mus musculus", "test": "Anticonvulsant activity in CF1 albino mouse assessed as inhibition of subcutaneous pentylenetetrazole-induced seizures at 100 mg/kg, ip after 0.5 hrs", "type": "functional, organism-based", "set-up": "dose 100 mg/kg", "in_short": "as §1"}, "Mus musculus [3]": {"system": "Mus musculus", "test": "Anticonvulsant activity in CF1 albino mouse assessed as inhibition of subcutaneous pentylenetetrazole-induced seizures at 300 mg/kg, ip after 0.5 hrs", "type": "functional, organism-based", "set-up": "dose 300 mg/kg", "in_short": "as §1"}, "Mus musculus [4]": {"system": "Mus musculus", "test": "Anticonvulsant activity in CF1 albino mouse assessed as inhibition of subcutaneous pentylenetetrazole-induced seizures at 30 mg/kg, ip after 4 hrs", "type": "functional, organism-based", "set-up": "dose 30 mg/kg", "in_short": "as §1"}, "Mus musculus [5]": {"system": "Mus musculus", "test": "Anticonvulsant activity in CF1 albino mouse assessed as inhibition of subcutaneous pentylenetetrazole-induced seizures at 100 mg/kg, ip after 4 hrs", "type": "functional, organism-based", "set-up": "dose 100 mg/kg", "in_short": "as §1"}, "Mus musculus [6]": {"system": "Mus musculus", "test": "Teratogenic effect in SWV mouse assessed as resorptions at 325 mg/kg, ip administered on morning of day 8 of gestation", "type": "toxicity, organism-based", "set-up": "dose 325 mg/kg, route intraperitoneal", "settings": "in vivo"}, "Mus musculus [7]": {"system": "Mus musculus", "test": "Teratogenic effect in SWV mouse assessed as resorptions at 164 mg/kg, ip administered on morning of day 8 of gestation", "type": "toxicity, organism-based", "set-up": "dose 164 mg/kg, route intraperitoneal", "settings": "in vivo"}, "Mus musculus [8]": {"system": "Mus musculus", "test": "Teratogenic effect in SWV mouse assessed as resorptions at 805 mg/kg, ip administered on morning of day 8 of gestation", "type": "toxicity, organism-based", "set-up": "dose 805 mg/kg, route intraperitoneal", "settings": "in vivo"}, "Mus musculus [9]": {"system": "Mus musculus", "test": "Teratogenic effect in SWV mouse assessed as resorptions at 537 mg/kg, ip administered on morning of day 8 of gestation", "type": "toxicity, organism-based", "set-up": "dose 537 mg/kg, route intraperitoneal", "settings": "in vivo"}, "Mus musculus [10]": {"system": "Mus musculus", "test": "Teratogenic effect in SWV mouse assessed as fetuses with neural tube deffects at 325 mg/kg, ip administered on morning of day 8 of gestation", "type": "toxicity, organism-based", "set-up": "dose 325 mg/kg, route intraperitoneal", "settings": "in vivo"}, "Mus musculus [11]": {"system": "Mus musculus", "test": "Teratogenic effect in SWV mouse assessed as fetuses with neural tube deffects at 164 mg/kg, ip administered on morning of day 8 of gestation", "type": "toxicity, organism-based", "set-up": "dose 164 mg/kg, route intraperitoneal", "settings": "in vivo"}, "Mus musculus [12]": {"system": "Mus musculus", "test": "Teratogenic effect in SWV mouse assessed as fetuses with neural tube deffects at 537 mg/kg, ip administered on morning of day 8 of gestation", "type": "toxicity, organism-based", "set-up": "dose 537 mg/kg, route intraperitoneal", "settings": "in vivo"}, "Mus musculus [13]": {"system": "Mus musculus", "test": "Teratogenic effect in SWV mouse assessed as live fetuses at 325 mg/kg, ip administered on morning of day 8 of gestation", "type": "toxicity, organism-based", "set-up": "dose 325 mg/kg, route intraperitoneal", "settings": "in vivo"}, "Mus musculus [14]": {"system": "Mus musculus", "test": "Teratogenic effect in SWV mouse assessed as live fetuses at 164 mg/kg, ip administered on morning of day 8 of gestation", "type": "toxicity, organism-based", "set-up": "dose 164 mg/kg, route intraperitoneal", "settings": "in vivo"}, "Mus musculus [15]": {"system": "Mus musculus", "test": "Teratogenic effect in SWV mouse assessed as live fetuses at 537 mg/kg, ip administered on morning of day 8 of gestation", "type": "toxicity, organism-based", "set-up": "dose 537 mg/kg, route intraperitoneal", "settings": "in vivo"}, "Mus musculus [16]": {"system": "Mus musculus", "test": "Anticonvulsant activity in CF1 albino mouse assessed as inhibition of maximal electroshock-induced seizures at 30 mg/kg, ip after 0.5 hrs", "type": "functional, organism-based", "set-up": "dose 30 mg/kg", "in_short": "(§2)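 Test compounds suspended in 0.5% methylcellulose and given ip to adult male CF no. 1 albino mice (18-25 g) at 0.01 mL/g body weight before maximal electroshock challenge.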"}, "Mus musculus [17]": {"system": "Mus musculus", "test": "Anticonvulsant activity in CF1 albino mouse assessed as inhibition of maximal electroshock-induced seizures at 100 mg/kg, ip after 0.5 hrs", "type": "functional, organism-based", "set-up": "dose 100 mg/kg", "in_short": "as §2"}, "Mus musculus [18]": {"system": "Mus musculus", "test": "Anticonvulsant activity in CF1 albino mouse assessed as inhibition of maximal electroshock-induced seizures at 300 mg/kg, ip after 0.5 hrs", "type": "functional, organism-based", "set-up": "dose 300 mg/kg", "in_short": "as §2"}, "Mus musculus [19]": {"system": "Mus musculus", "test": "Anticonvulsant activity in CF1 albino mouse assessed as inhibition of maximal electroshock-induced seizures at 30 mg/kg, ip after 4 hrs", "type": "functional, organism-based", "set-up": "dose 30 mg/kg", "in_short": "as §2"}, "Mus musculus [20]": {"system": "Mus musculus", "test": "Anticonvulsant activity in CF1 albino mouse assessed as inhibition of maximal electroshock-induced seizures at 300 mg/kg, ip after 4 hrs", "type": "functional, organism-based", "set-up": "dose 300 mg/kg", "in_short": "as §2"}, "Mus musculus [21]": {"system": "Mus musculus", "test": "Anticonvulsant activity in CF1 albino mouse assessed as inhibition of subcutaneous pentylenetetrazole-induced seizures at 300 mg/kg, ip after 4 hrs", "type": "functional, organism-based", "set-up": "dose 300 mg/kg", "in_short": "as §1"}, "Mus musculus [22]": {"system": "Mus musculus", "test": "Neurotoxicity in CF1 albino mouse assessed as motor impairment at 30 mg/kg, ip after 0.5 hrs", "type": "toxicity, organism-based", "set-up": "dose 30 mg/kg, route intraperitoneal", "settings": "in vivo"}, "Mus musculus [23]": {"system": "Mus musculus", "test": "Neurotoxicity in CF1 albino mouse assessed as motor impairment at 100 mg/kg, ip after 0.5 hrs", "type": "toxicity, organism-based", "set-up": "dose 100 mg/kg, route intraperitoneal", "settings": "in vivo"}, "Mus musculus [24]": {"system": "Mus musculus", "test": "Neurotoxicity in CF1 albino mouse assessed as motor impairment at 300 mg/kg, ip after 0.5 hrs", "type": "toxicity, organism-based", "set-up": "dose 300 mg/kg, route intraperitoneal", "settings": "in vivo"}, "Mus musculus [25]": {"system": "Mus musculus", "test": "Neurotoxicity in CF1 albino mouse assessed as motor impairment at 30 mg/kg, ip after 4 hrs", "type": "toxicity, organism-based", "set-up": "dose 30 mg/kg, route intraperitoneal", "settings": "in vivo"}, "Mus musculus [26]": {"system": "Mus musculus", "test": "Neurotoxicity in CF1 albino mouse assessed as motor impairment at 100 mg/kg, ip after 4 hrs", "type": "toxicity, organism-based", "set-up": "dose 100 mg/kg, route intraperitoneal", "settings": "in vivo"}, "Mus musculus [27]": {"system": "Mus musculus", "test": "Neurotoxicity in CF1 albino mouse assessed as motor impairment at 300 mg/kg, ip after 4 hrs", "type": "toxicity, organism-based", "set-up": "dose 300 mg/kg, route intraperitoneal", "settings": "in vivo"}, "Rattus norvegicus": {"system": "Rattus norvegicus", "test": "Neurotoxicity in Sprague-Dawley rat assessed as motor impairment at 30 mg/kg, po after 0.25 to 4 hrs", "settings": "in vivo"}}, "note": "The source made the active and inactive calls. The calls are words filed in the database; no cut-off is given here."}
{"smiles": "CCC(CC(C)C)C(=O)Nc1ccc(S(N)(=O)=O)cc1", "note": "(stereo not drawn)", "values": [{"measurement": "Activity", "setting": "Mus musculus [1]", "result": "inactive"}, {"measurement": "Activity", "setting": "Mus musculus [2]", "result": "inactive"}, {"measurement": "Activity", "setting": "Mus musculus [3]", "result": "inactive"}, {"measurement": "Activity", "setting": "Mus musculus [4]", "result": "inactive"}, {"measurement": "Activity", "setting": "Mus musculus [5]", "result": "inactive"}, {"measurement": "Activity", "setting": "Mus musculus [6]", "result": 49.6, "unit": "%"}, {"measurement": "Activity", "setting": "Mus musculus [7]", "result": 6.6, "unit": "%"}, {"measurement": "Activity", "setting": "Mus musculus [8]", "result": 100, "unit": "%"}, {"measurement": "Activity", "setting": "Mus musculus [9]", "result": 96.2, "unit": "%"}, {"measurement": "Activity", "setting": "Mus musculus [10]", "result": 22.7, "unit": "%"}, {"measurement": "Activity", "setting": "Mus musculus [11]", "result": 0.9, "unit": "%"}, {"measurement": "Activity", "setting": "Mus musculus [12]", "result": 50, "unit": "%"}, {"measurement": "Activity", "setting": "Mus musculus [13]", "result": 50.4, "unit": "%"}, {"measurement": "Activity", "setting": "Mus musculus [14]", "result": 95.4, "unit": "%"}, {"measurement": "Activity", "setting": "Mus musculus [15]", "result": 3.8, "unit": "%"}, {"measurement": "Activity", "setting": "Mus musculus [16]", "result": "inactive"}, {"measurement": "Activity", "setting": "Mus musculus [17]", "result": "inactive"}, {"measurement": "Activity", "setting": "Mus musculus [18]", "result": "inactive"}, {"measurement": "Activity", "setting": "Mus musculus [19]", "result": "inactive"}, {"measurement": "Activity", "setting": "Mus musculus [20]", "result": "Active"}, {"measurement": "Activity", "setting": "Mus musculus [21]", "result": "inactive"}, {"measurement": "Activity", "setting": "Mus musculus [22]", "result": "Non-toxic"}, {"measurement": "Activity", "setting": "Mus musculus [23]", "result": "Non-toxic"}, {"measurement": "Activity", "setting": "Mus musculus [24]", "result": "Non-toxic"}, {"measurement": "Activity", "setting": "Mus musculus [25]", "result": "Non-toxic"}, {"measurement": "Activity", "setting": "Mus musculus [26]", "result": "Non-toxic"}, {"measurement": "Activity", "setting": "Mus musculus [27]", "result": "Non-toxic"}, {"measurement": "Activity", "setting": "Rattus norvegicus", "result": "Non-toxic"}]}
